From article PMC2828288 (Journal of medicinal chemistry, 2010)
Where two headings read alike, the source gives them in different places. One block for each compound: values may come before it.

Tests used:
total brain 2-AG levels = conditions: upon administration to mice; cited from earlier work
NTE [1] = molecular target: T1, NTE (Mus musculus, UniProt Q3TRM4); conditions: mice, 20 mg/kg intraperitoneally, or 100 mg/kg orally; cited from earlier work
T1 sequence (Q3TRM4 1-1355): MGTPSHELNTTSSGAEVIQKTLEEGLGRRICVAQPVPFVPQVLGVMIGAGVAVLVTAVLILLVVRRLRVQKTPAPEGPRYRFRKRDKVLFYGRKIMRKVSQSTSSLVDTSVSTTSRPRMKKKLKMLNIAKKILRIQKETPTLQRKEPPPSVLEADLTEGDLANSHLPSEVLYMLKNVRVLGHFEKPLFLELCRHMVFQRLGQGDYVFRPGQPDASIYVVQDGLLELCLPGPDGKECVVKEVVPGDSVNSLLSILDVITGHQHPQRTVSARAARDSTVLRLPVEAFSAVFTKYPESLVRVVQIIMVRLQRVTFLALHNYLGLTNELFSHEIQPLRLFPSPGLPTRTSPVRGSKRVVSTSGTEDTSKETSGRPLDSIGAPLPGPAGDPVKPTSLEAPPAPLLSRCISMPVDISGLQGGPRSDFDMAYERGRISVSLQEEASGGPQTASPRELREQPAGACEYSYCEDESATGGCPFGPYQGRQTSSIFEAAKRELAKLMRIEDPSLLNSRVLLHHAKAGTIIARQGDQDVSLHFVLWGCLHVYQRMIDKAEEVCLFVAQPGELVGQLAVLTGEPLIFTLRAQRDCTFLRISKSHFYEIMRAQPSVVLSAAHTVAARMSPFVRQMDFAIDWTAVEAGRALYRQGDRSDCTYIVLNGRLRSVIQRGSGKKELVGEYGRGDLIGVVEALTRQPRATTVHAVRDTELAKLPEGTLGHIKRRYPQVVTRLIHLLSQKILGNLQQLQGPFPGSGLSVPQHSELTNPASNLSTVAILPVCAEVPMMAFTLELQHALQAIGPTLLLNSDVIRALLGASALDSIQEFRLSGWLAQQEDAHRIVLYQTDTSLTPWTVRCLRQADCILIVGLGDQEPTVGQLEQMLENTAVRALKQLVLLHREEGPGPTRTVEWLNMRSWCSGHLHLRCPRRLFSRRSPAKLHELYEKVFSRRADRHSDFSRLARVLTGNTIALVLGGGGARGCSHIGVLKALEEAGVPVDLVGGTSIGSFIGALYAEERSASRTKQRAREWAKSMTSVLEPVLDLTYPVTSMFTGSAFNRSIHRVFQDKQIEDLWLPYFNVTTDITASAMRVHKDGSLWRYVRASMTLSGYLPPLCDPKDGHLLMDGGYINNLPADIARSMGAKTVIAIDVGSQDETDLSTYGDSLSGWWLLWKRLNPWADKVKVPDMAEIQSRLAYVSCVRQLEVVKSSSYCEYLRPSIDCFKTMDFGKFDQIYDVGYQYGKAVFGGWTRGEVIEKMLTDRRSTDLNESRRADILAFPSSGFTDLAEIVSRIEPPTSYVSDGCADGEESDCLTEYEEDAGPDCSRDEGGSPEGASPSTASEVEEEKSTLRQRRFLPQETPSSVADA

[2] = mice, 20 mg/kg i.p. daily for 6 days; cited from earlier work
FAAH [3] = molecular target: T2, FAAH (Mus musculus, UniProt O08914); conditions: mice, 20 mg/kg intraperitoneally, or 100 mg/kg orally; cited from earlier work
T2 sequence (O08914 1-579): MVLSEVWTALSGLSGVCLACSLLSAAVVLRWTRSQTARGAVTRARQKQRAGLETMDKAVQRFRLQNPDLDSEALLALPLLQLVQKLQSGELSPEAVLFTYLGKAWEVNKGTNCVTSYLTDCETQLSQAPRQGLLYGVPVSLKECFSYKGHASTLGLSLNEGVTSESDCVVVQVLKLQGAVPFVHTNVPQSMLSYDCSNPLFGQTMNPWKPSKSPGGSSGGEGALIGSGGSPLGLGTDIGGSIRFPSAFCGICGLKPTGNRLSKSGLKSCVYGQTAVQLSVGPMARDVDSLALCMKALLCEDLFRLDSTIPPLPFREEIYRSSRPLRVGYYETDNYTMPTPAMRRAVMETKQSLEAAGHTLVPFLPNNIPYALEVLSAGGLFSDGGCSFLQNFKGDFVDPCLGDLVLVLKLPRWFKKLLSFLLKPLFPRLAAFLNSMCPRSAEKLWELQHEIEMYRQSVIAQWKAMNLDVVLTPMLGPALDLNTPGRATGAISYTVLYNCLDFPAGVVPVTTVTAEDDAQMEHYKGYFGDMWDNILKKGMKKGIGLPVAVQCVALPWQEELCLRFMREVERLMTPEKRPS

MAGL [4] = conditions: mice, 20 mg/kg intraperitoneally, or 100 mg/kg orally; cited from earlier work
FAAH [5] = molecular target: T2, FAAH; experiment: FAAH activity after in vivo administration to mice; conditions: administration to mice at doses that reduced MAGL activity; data not shown
[6] = system: serine hydrolases in the mouse brain membrane proteome; type: biochemical; conditions: competitive ABPP
Summary of the method: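 Mouse brain tissue Dounce-homogenized in PBS pH 7.5, spun at 1,400 × g for 5 min, then at 64,000 × g for 45 min; the membrane pellet was resuspended in PBS by sonication. Proteome at 1 mg/ml was preincubated with test compound at the indicated concentrations for 30 min at 37 °C. FP-rhodamine (1 μM final) was then added for 30 min at 25 °C, followed by SDS-PAGE and in-gel fluorescence scanning.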

MAGL [7] = experiment: Competitive ABPP; type: biochemical, mouse; conditions: brain proteome
NTE [8] = molecular target: T1, NTE; experiment: NTE activity after in vivo administration to mice; conditions: 20 mg/kg, i.p., data not shown

Structure (SMILES): O=C(Oc1ccc([N+](=O)[O-])cc1)N1CCC(C(O)(c2ccc3c(c2)OCO3)c2ccc3c(c2)OCO3)CC1 [Compound 1, 4-nitrophenyl 4-(dibenzo[d][1,3]dioxol-5-yl(hydroxy)methyl)piperidine-1-carboxylate]
elevation of total brain 2-AG levels (total brain 2-AG levels): > 8 fold

Structure (SMILES): O=C(Oc1ccc([N+](=O)[O-])cc1)N1CCN(Cc2cccc(Oc3ccccc3)c2)CC1 [Compound 2]
NTE inhibition in vivo (NTE [1]): no inhibition of NTE was observed
death or overt signs of discomfort on chronic administration [2]: did not produce death or overt signs of discomfort
FAAH blockade in vivo (FAAH [3]): completely blocked
MAGL blockade in vivo (MAGL [4]): completely blocked

Structure (SMILES): O=C(Oc1ccc([N+](=O)[O-])cc1)N1CCN(C(c2ccc(F)cc2)c2ccc(F)cc2)CC1 [Compound 5]
FAAH activity in vivo (FAAH [5]): significantly blocked FAAH activity

FAAH activity in vivo (FAAH [5]): significantly blocked FAAH activity
Structure (SMILES): COc1ccc(C(O)(c2ccc(OC)cc2)C2CCN(C(=O)Oc3ccc([N+](=O)[O-])cc3)CC2)cc1 [Compound 6]

Structure (SMILES): CN(CCC(c1ccccc1)c1ccccc1)C(=O)Oc1ccc([N+](=O)[O-])cc1 [Compound 9a, 4-nitrophenyl 3,3-diphenylpropyl(methyl)carbamate]
activity against FAAH, MAGL and other serine hydrolases [6]: inactive

Structure (SMILES): CN(C(=O)Oc1ccc([N+](=O)[O-])cc1)C(c1ccccc1)c1ccccc1 [Compound 9b, 4-nitrophenyl benzhydryl(methyl)carbamate]
activity against FAAH, MAGL and other serine hydrolases [6]: inactive

Structure (SMILES): COc1ccc(C(O)(c2ccc(OC)cc2)C2CCN(C(=O)Oc3ccc([N+](=O)[O-])cc3)C2)cc1 (stereo not drawn) [Compound 15, 4-nitrophenyl 3-(hydroxybis(4-methoxyphenyl)methyl)pyrrolidine-1-carboxylate]
activity against FAAH, MAGL and other serine hydrolases [6]: inactive

Structure (SMILES): COc1ccccc1C(O)(c1ccccc1OC)C1CCN(C(=O)Oc2ccc([N+](=O)[O-])cc2)CC1 [Compound 33b, 4-nitrophenyl 4-(hydroxybis(2-methoxyphenyl)methyl)piperidine-1-carboxylate]
selectivity for MAGL over FAAH (MAGL [7]): ~ 10 fold

Structure (SMILES): COc1ccc(C(O)(c2ccc(OC)c(OC)c2)C2CCN(C(=O)Oc3ccc([N+](=O)[O-])cc3)CC2)cc1OC [Compound 33c, 4-nitrophenyl 4-(bis(3,4-dimethoxyphenyl)(hydroxy)methyl)piperidine-1-carboxylate]
Selectivity (MAGL [7]; MAGL over FAAH (ratio of IC50s)): >38
selectivity for MAGL over FAAH (MAGL [7]): 40–400 fold

Structure (SMILES): O=C(Oc1ccc([N+](=O)[O-])cc1)N1CCN(Cc2ccc(-c3ccccc3)s2)CC1 [Compound 36h, 4-nitrophenyl 4-((5-phenylthiophen-2-yl)methyl)piperazine-1-carboxylate]
NTE inhibition in vivo (NTE [8]): inhibited NTE

Structure (SMILES): O=C(Oc1ccc([N+](=O)[O-])cc1)N1CCN(Cc2cccc(Oc3cc(Cl)cc(Cl)c3)c2)CC1 [Compound 36q, 4-nitrophenyl 4-(3-(3,5-dichlorophenoxy)benzyl)piperazine-1-carboxylate]
activity against FAAH, MAGL and other serine hydrolases [6]: unable to inhibit any of the hydrolases
